Reference: ChEMBL document CHEMBL5316274 (J Med Chem, 2023)
pEC50, pIC50, pKi: −log10 of the molar value. Active and inactive are the calls of the source. The rule behind the calls is not given here.

How the values were obtained:
Mus musculus [1] = assay: Antinociceptive activity in Swiss Webster mouse assessed as increase in latency to tail withdrawal at 10 mg/kg, sc observed for 20 mins by warm water tail immersion assay; assay type: functional, organism-based
In short: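 Male Swiss-Webster mice (23–35 g, 7–8 weeks), n = 5. Compound given 10 mg/kg s.c. at time 0. Tail-flick latency is measured in 56 ± 0.1 °C water and expressed as % maximum possible effect against saline vehicle.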

[2] = Selectivity ratio, ratio of Ki for binding affinity to human delta opioid receptor expressed in CHO cell membrane to Ki for binding affinity to mouse mu opioid receptor expressed in CHO cell membrane
[3] = molecular target: Mu-type opioid receptor (Mus musculus) (UniProt P42866); assay: Binding affinity to mouse mu opioid receptor expressed in CHO cell membrane assessed as stimulation of [35S]-GTPgammaS binding by measuring maximal efficacy incubated for 1.5 hrs by scintillation spectroscopy analysis relative DAMGO; assay type: cell membranes
In short: (§1)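 MOR [35S]GTPγS functional assay in MOR-CHO membranes (Bmax about 2.5–4 pmol/mg). Efficacy is expressed as % of the maximal stimulation by full agonist DAMGO.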

Mu-type opioid receptor [4] = molecular target: T1, Mu-type opioid receptor (Mus musculus, UniProt P42866); assay: Binding affinity to mouse mu opioid receptor expressed in CHO cell membrane assessed as inhibition constant incubated for 1.5 hrs by competitive radioligand binding assay; assay type: cell membranes
Mus musculus [5] = species: Mus musculus; assay: Selectivity ratio, ratio of Ki for binding affinity to mouse kappa opioid receptor expressed in CHO cell membrane to Ki for binding affinity to mouse mu opioid receptor expressed in CHO cell membrane
Mu-type opioid receptor [6] = molecular target: T1, Mu-type opioid receptor; assay: Binding affinity to mouse mu opioid receptor expressed in CHO cell membrane assessed as [35S]GTPgammaS binding incubated for 1.5 hrs by liquid scintillation counter analysis; assay type: cell membranes; in short: as §1
Mus musculus [7] = assay: Effect of compound on chronic morphine pelleted Swiss Webster mouse model assessed as decrease in jump symptom at 50 mg/kg, sc and measured for 20 mins by withdrawal assay; assay type: functional, organism-based
Mus musculus [8] = assay: Antinociceptive activity in sc dosed Swiss Webster mouse assessed as inhibition of morphine induced latency to tail withdrawal preincubated for 5 mins followed by morphine addition and measured after 20 mins by warm water tail immersion assay; assay type: functional; conditions: 25 min
In short: (§2)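 Male Swiss-Webster mice (n = 5). Compound is given s.c. at time 0 (10 mg/kg in the single-dose screen, a dose range for AD50), and morphine 10 mg/kg follows 5 min later. Tail flick is tested in 56 ± 0.1 °C water 20 min after morphine and scored as % MPE. Saline and morphine alone are the controls.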

[9] = molecular target: Kappa-type opioid receptor (Mus musculus) (UniProt P33534); assay: Binding affinity to mouse kappa opioid receptor expressed in CHO cell membrane assessed as stimulation of [35S]-GTPgammaS binding by measuring maximal efficacy incubated for 1.5 hrs by scintillation spectroscopy analysis relative U50488H; assay type: cell membranes; conditions: filed as modulator
In short: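 KOR [35S]GTPγS functional assay in KOR-expressing CHO membranes. Efficacy is expressed as % of the maximal stimulation by full agonist U50,488H, with EC50 also determined. Mean of at least three independent experiments.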

Mus musculus [10] = assay: Effect of compound on chronic morphine pelleted Swiss Webster mouse model assessed as decrease in wet-dog shake symptom at 50 mg/kg, sc and measured for 20 mins by withdrawal assay; assay type: functional, organism-based
Mus musculus [11] = assay: Effect of compound on chronic morphine pelleted Swiss Webster mouse model assessed as decrease in paw tremors symptom at 50 mg/kg, sc and measured for 20 mins by withdrawal assay; assay type: functional, organism-based
[12] = molecular target: Kappa-type opioid receptor (Mus musculus) (UniProt P33534); assay: Binding affinity to mouse kappa opioid receptor expressed in CHO cell membrane assessed as stimulation of [35S]-GTPgammaS binding by measuring maximal efficacy incubated for 1.5 hrs by scintillation spectroscopy analysis relative SNC80; assay type: cell membranes
Mus musculus [13] = assay: Effect of compound on chronic morphine pelleted Swiss Webster mouse model assessed as decrease in paw tremors symptom at 10 to 80 mg/kg, sc and measured for 20 mins by withdrawal assay; assay type: functional, organism-based; conditions: dose 10-80 mg/kg
In short: (§3)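 Male Swiss-Webster mice made dependent with chronic morphine pellets. Compound is injected and wet-dog shakes, paw tremors and jumps are counted over 20 min after each injection.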

Mus musculus [14] = assay: Antinociceptive activity in Swiss Webster mouse assessed as inhibition of morphine induced latency to tail withdrawal at 10 mg/kg, sc preincubated for 5 mins followed by morphine addition and measured after 20 mins by warm water tail immersion assay; assay type: functional, organism-based; conditions: time 25.0 min; in short: as §2
Mu-type opioid receptor [15] = molecular target: T1, Mu-type opioid receptor; assay: Antagonist activity at mouse mu opioid receptor expressed in CHO cells co-expressing Gqi5 assessed as inhibition of DAMGO induced increase in intracellular calcium flux incubated for 15 mins by Calcium flux assay; assay type: functional, cell-based
In short: (§4)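 MOR-CHO cells transiently transfected with Gqi5 (4 h at 37 °C, 5% CO2), replated and used 48 h post-transfection. For antagonist mode DAMGO is then added. Fluorescence (RFU) is read for 90 s and peak values are taken. IC50 comes from non-linear regression. Triplicates, at least four experiments.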

[16] = molecular target: Voltage-gated inwardly rectifying potassium channel KCNH2 (Homo sapiens, UniProt Q12809); assay: Inhibition of human ERG expressed in CHO-K1 cells with holding potential of -80 mV by automated patch clamp assay; conditions: CHO-K1 cells expressing human ERG
Mus musculus [17] = assay: Effect of compound on chronic morphine pelleted Swiss Webster mouse model assessed as decrease in wet-dog shake symptom at 10 to 80 mg/kg, sc and measured for 20 mins by withdrawal assay; assay type: functional, organism-based; conditions: dose 10-80 mg/kg; in short: as §3
[18] = molecular target: Mu-type opioid receptor (Mus musculus) (UniProt P42866); assay: Agonist activity at mouse mu opioid receptor expressed in CHO cells co-expressing Gqi5 assessed as increase in intracellular calcium level incubated for 15 mins by Calcium flux assay; assay type: functional, cell-based
In short: as §4, with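 “post-transfection. Cells are loaded with fluo-4 AM plus probenecid in HBSS–HEPES buffer for 45 min, then exposed to compound for 15 min (agonist mode 0.3 nM to 3 μM).” for “post-transfection.”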

[19] = Efflux ratio of apparent permeability in human Caco-2 cells; assay type: ADME, cell-based
Mus musculus [20] = assay: Effect of compound on chronic morphine pelleted Swiss Webster mouse model assessed as decrease in jump symptom at 40 mg/kg, sc and measured for 20 mins by withdrawal assay; assay type: functional, organism-based; in short: as §3
[21] = molecular target: Kappa-type opioid receptor (Mus musculus, UniProt P33534); assay: Binding affinity to mouse kappa opioid receptor expressed in CHO cell membrane assessed as inhibition constant incubated for 1.5 hrs by competitive radioligand binding assay; assay type: cell membranes
[22] = Metabolic stability in rat liver microsomes assessed as half life; assay type: ADME, Microsome
In short: (§5)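 Human or rat liver microsomal stability, run by a contract lab. Half-life and hepatic CLint are reported.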

[23] = Protein binding in rat plasma at 10 uM and measured upto 24 hrs by equilibrium dialysis based MS analysis; assay type: ADME, cell-free
[24] = Metabolic stability in human liver microsomes assessed as half life; assay type: ADME, Microsome; in short: as §5
[25] = Protein binding in human plasma at 10 uM and measured upto 24 hrs by equilibrium dialysis based MS analysis; assay type: ADME, cell-free
Mus musculus [26] = assay: Effect of compound on chronic morphine pelleted Swiss Webster mouse model assessed as decrease in paw tremors symptom at 1 mg/kg, sc and measured for 20 mins by withdrawal assay; assay type: functional, organism-based; in short: as §3
Mus musculus [27] = assay: Effect of compound on chronic morphine pelleted Swiss Webster mouse model assessed as decrease in wet-dog shake symptom at 1 mg/kg, sc and measured for 20 mins by withdrawal assay; assay type: functional, organism-based; in short: as §3
Mus musculus [28] = assay: Effect of compound on chronic morphine pelleted Swiss Webster mouse model assessed as decrease in jump symptom at 1 mg/kg, sc and measured for 20 mins by withdrawal assay; assay type: functional, organism-based; in short: as §3

In the case of O=C(N[C@@H]1CC[C@@]2(O)[C@H]3Cc4ccc(O)c5c4[C@@]2(CCN3CC2CC2)[C@H]1O5)c1cccc2c(Cl)c[nH]c12, the Activity (Mus musculus [1]) was “Active”, the Ratio Ki [2] was 7.2 and the Emax ([3]; filed as modulator) was 59.5%. It also gave a pKi (Mu-type opioid receptor [4]) of 9.21, a Ratio Ki (Mus musculus [5]) of 0.5 and a pEC50 (Mu-type opioid receptor [6]) of 8.98.

For O=C(N[C@H]1CC[C@@]2(O)[C@H]3Cc4ccc(O)c5c4[C@@]2(CCN3CC2CC2)[C@H]1O5)c1cccc2cc[nH]c12, the Activity (Mus musculus [7]) was “inactive”, the ED50 (Mus musculus [8]) was 2.07 mg/kg and the Emax [9] was 48.3%. For the same molecule, the Activity (Mus musculus [10]) was “inactive”, the Emax [3] was 19.1% and the Activity (Mus musculus [11]) was “Active”. The Emax ([12]; filed as modulator) was 76.8%.

For Cc1cc2cccc(C(=O)N[C@H]3CC[C@@]4(O)[C@H]5Cc6ccc(O)c7c6[C@@]4(CCN5CC4CC4)[C@H]3O7)c2[nH]1.Cl, the Activity (Mus musculus [13]) was “Active”, the Activity (Mus musculus [14]) was “Active” and the ED50 (Mus musculus [8]) was 10.6 mg/kg. For the same molecule, the Emax [9] was 73.9%, the pIC50 (Mu-type opioid receptor [15]) was 7.06 and the IC50 [16] was 0.14 nM. For the same molecule, the Activity (Mus musculus [17]) was “inactive”, the Activity [18] was “inactive” and the Ratio [19] was 2.2. The Emax [3] was 12%, the Activity (Mus musculus [20]) was “Active” and the pKi [21] was 8.68. The pKi (Mu-type opioid receptor [4]) was 9.23, the Ratio Ki (Mus musculus [5]) was 3.6 and the t1/2 [22] was over 1 h. For the same molecule, the PPB [23] was 96%, the pEC50 (Mu-type opioid receptor [6]) was 8.41 and the Emax [12] was 26.7%. For the same molecule, the t1/2 [24] was over 1 h and the PPB [25] was 99%.

For Cc1c[nH]c2c(C(=O)N[C@@H]3CC[C@@]4(O)[C@H]5Cc6ccc(O)c7c6[C@@]4(CCN5CC4CC4)[C@H]3O7)cccc12, the Activity (Mus musculus [1]) was “Active”, the Emax ([3]; filed as modulator) was 44% and the pKi [21] was 9.00. For the same molecule, the pKi (Mu-type opioid receptor [4]) was 9.34 and the pEC50 (Mu-type opioid receptor [6]) was 8.91.

With O=C(N[C@@H]1CC[C@@]2(O)[C@H]3Cc4ccc(O)c5c4[C@@]2(CCN3CC2CC2)[C@H]1O5)c1cccc2c([N+](=O)[O-])c[nH]c12 the Activity (Mus musculus [1]) was “Active”, the Ratio Ki [2] was 47.5 and the Emax ([3]; filed as modulator) was 60.9%. The pKi [21] was 9.10, the pKi (Mu-type opioid receptor [4]) was 9.27 and the Ratio Ki (Mus musculus [5]) was 1.5. It also gave a pEC50 (Mu-type opioid receptor [6]) of 8.95.

With C=CCN1CC[C@]23c4c5ccc(O)c4O[C@H]2C(=O)CC[C@@]3(O)[C@H]1C5 the Activity (Mus musculus [26]) was “Active”, the Activity (Mus musculus [27]) was “Active” and the Activity (Mus musculus [28]) was “Active”.

In the case of O=C(N[C@@H]1CC[C@@]2(O)[C@H]3Cc4ccc(O)c5c4[C@@]2(CCN3CC2CC2)[C@H]1O5)c1cccc2cc(Br)[nH]c12, the Activity (Mus musculus [14]) was “inactive”, the Ratio Ki [2] was 8.8 and the Emax [3] was 36.2%. The pKi [21] was 9.34, the pKi (Mu-type opioid receptor [4]) was 9.46 and the Ratio Ki (Mus musculus [5]) was 1.3. It also gave a pEC50 (Mu-type opioid receptor [6]) of 9.06.

For N#Cc1c[nH]c2c(C(=O)N[C@@H]3CC[C@@]4(O)[C@H]5Cc6ccc(O)c7c6[C@@]4(CCN5CC4CC4)[C@H]3O7)cccc12, the Activity (Mus musculus [14]) was “inactive”, the Ratio Ki [2] was 67.4 and the Emax [3] was 38.8%. For the same molecule, the pKi [21] was 9.00, the pKi (Mu-type opioid receptor [4]) was 9.42 and the Ratio Ki (Mus musculus [5]) was 2.7. It also gave a pEC50 (Mu-type opioid receptor [6]) of 8.51.
